Assay outcomes (PubChem BioAssay)
T cruzi growth-1: T. cruzi proliferation inhibition | T. cruzi beta-gal in NIH3T3, GalScreen luminescence, 90 h | inhibition, % at 8.34 µM | 5.9% of 77,000 active | AID 624255;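 active means mean inhibition above about 93%, with at least 55% of replicates each passing it, limit read from the data, passing the limit was not always enough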
IDH1 R132H inh: blocks human IDH1 R132H reductase activity; AID 624101; 0.18% of 70,000 active; diaphorase/resazurin fluorescence, 60 min; inhibition, % at 10 µM; O75874; in the data active means inhibition above about 34%
KDM4C inh: inhibitors of human demethylase GASC-1 KDM4C; Q9H3R0; GST-KDM4C 2-372, H3K9me3 peptide, LANCE TR-FRET; inhibition, % at 12.5 µM; 0.15% of 96,000 active;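 active means mean replicate inhibition above about 25%, with at least 55% of replicates also reaching it, limit read from the data, passing the limit was not always enough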
Target sequence (Q9H3R0 2-372 limits assumed): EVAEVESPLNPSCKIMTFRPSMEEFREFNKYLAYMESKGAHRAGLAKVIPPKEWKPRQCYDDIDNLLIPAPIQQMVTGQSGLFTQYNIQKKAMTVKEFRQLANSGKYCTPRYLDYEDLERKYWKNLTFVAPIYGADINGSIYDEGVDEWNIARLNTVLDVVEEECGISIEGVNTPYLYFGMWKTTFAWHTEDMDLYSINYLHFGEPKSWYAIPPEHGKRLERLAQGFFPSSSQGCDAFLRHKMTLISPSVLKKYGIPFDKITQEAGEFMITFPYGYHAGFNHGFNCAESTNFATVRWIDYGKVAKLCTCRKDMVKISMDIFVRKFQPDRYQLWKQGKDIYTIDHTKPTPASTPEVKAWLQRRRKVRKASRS
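System: N-terminal GST-fused human GASC-1 (KDM4C) fragment, residues 2-372; amount: enzyme final amount 10 nM; incubation: reaction 30 min RT, detection step 1 h RT; medium: HEPES buffer, pH 7.5, plus ascorbate; technique: LANCE TR-FRET, Eu antibody, ULight-streptavidin, EDTA, ex 340 nm, em 618/671 nm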
T cruzi growth-2: blocks T. cruzi growth in NIH3T3 host cells | T. cruzi beta-gal in NIH3T3, GalScreen luminescence, 90 h | shares compounds with T cruzi growth-1 | inhibition, % at 8.35 µM | 72% of 5,600 active;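 active means mean replicate inhibition above about 95% and at least 55% of replicates individually reaching it, limit read from the data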
T cruzi growth-3: blocks T. cruzi growth in NIH3T3 host cells | shares compounds with T cruzi growth-1 | T. cruzi beta-gal in NIH3T3, GalScreen luminescence, 90 h | inhibition, % at 2.09 µM | 21% of 5,600 active;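 active means mean inhibition above about 95%, with at least 55% of replicates also reaching it, limit read from the data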
NIH3T3 tox: kills mouse NIH/3T3 fibroblasts; shares compounds with T cruzi growth-1; NIH/3T3 viability, CellTiter-Glo ATP luminescence, 90 h; cytotoxicity (signal decrease), % at 8.35 µM; 14% of 5,600 active; AID 651742;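 active means mean signal decrease across replicates above about 35% based on untreated-well scatter, with enough replicates individually passing, limit read from the data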
3T3 cytotox 2: cytotoxicity in mouse NIH/3T3 fibroblasts; shares compounds with T cruzi growth-1; 56% of 5,600 active; AID 651744; NIH/3T3 viability, CellTiter-Glo ATP luminescence, 90 h; inhibition, % at 24.9 µM;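 active means mean loss of cell viability signal at or above a set limit, and enough replicates individually reaching it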
Large screens that a line does not name were inactive (follow-up assays come after a bar, where shown). Shown is part of a subset that was picked to be rich in hits.

N#Cc1ccc(-c2ccc([C@H]3[C@@H](CO)N4CCCCN(S(=O)(=O)c5ccccc5)C[C@@H]34)cc2)cc1	T cruzi growth-1 96 (no result: IDH1 R132H inh) | T cruzi growth-2 107 | T cruzi growth-3 inactive | NIH3T3 tox inactive | 3T3 cytotox 2 inactive
Cc1ccc(S(=O)(=O)Nc2ccc3c(c2)C(=O)N([C@H](C)CO)C[C@H](C)[C@H](CN(C)S(=O)(=O)c2ccc(Cl)cc2)OCCCC[C@H](C)O3)cc1	T cruzi growth-1 112 (no result: IDH1 R132H inh) | T cruzi growth-2 100 | T cruzi growth-3 107 | NIH3T3 tox inactive | 3T3 cytotox 2 inactive
Cc1cc(C(=O)Nc2ccc3c(c2)C(=O)N(C)[C@@H]2CC[C@@H](CC(=O)O)O[C@H]2CO3)no1	none (no result: IDH1 R132H inh)
COCC(=O)N1CC[C@@H]2[C@H]1c1cc(-c3cccc(OC)c3)ccc1N(C)[C@@H]2CO	T cruzi growth-1 117 (no result: IDH1 R132H inh) | T cruzi growth-2 107 | T cruzi growth-3 inactive | NIH3T3 tox inactive | 3T3 cytotox 2 inactive
COc1cccc(C(=O)Nc2ccc3c(c2)C(=O)N(C)C[C@H](OC)[C@@H](C)CN[C@@H](C)CO3)c1	none
CNC[C@H]1OCCCC[C@@H](C)Oc2ccc(NC(=O)c3ccncc3)cc2C(=O)N([C@H](C)CO)C[C@@H]1C	none
CCCNC(=O)N1[C@H](CO)[C@H](c2ccccc2)[C@@H]1C#N	none
Cc1ccc(S(=O)(=O)N(C)C[C@H]2OCCCC[C@@H](C)Oc3ccc(NS(=O)(=O)c4ccccc4)cc3C(=O)N([C@@H](C)CO)C[C@@H]2C)cc1	T cruzi growth-1 inconclusive (no result: IDH1 R132H inh) | T cruzi growth-2 104.8 | T cruzi growth-3 inactive | NIH3T3 tox inactive | 3T3 cytotox 2 31.7
C[C@@H]1CN([C@@H](C)CO)C(=O)c2cc(/C=C/c3ccccc3)cnc2O[C@@H]1CN(C)S(=O)(=O)c1ccccc1	none
C[C@@H]1CN([C@@H](C)CO)C(=O)c2cccc(NC(=O)C3CC3)c2O[C@H]1CN(C)C(=O)Nc1ccc(F)cc1	T cruzi growth-1 107.6 | T cruzi growth-2 96.2 | T cruzi growth-3 inactive | NIH3T3 tox inactive | 3T3 cytotox 2 inactive
O=C(Nc1ccccc1)N1CCCCN2[C@@H](CO)[C@H](c3ccc(-c4ccccc4)cc3)[C@@H]2C1	T cruzi growth-1 99 (no result: IDH1 R132H inh) | T cruzi growth-2 inactive | T cruzi growth-3 inactive | NIH3T3 tox 44 | 3T3 cytotox 2 103
CN(C)C(=O)c1cccc(-c2ccc([C@@H]3[C@H](CO)N4CCCCN(C(=O)C5CCCC5)C[C@@H]34)cc2)c1	none (no result: IDH1 R132H inh, KDM4C inh)
CS(=O)(=O)NC(C(=O)O)c1ccccc1 (configuration not stated)	none (no result: T cruzi growth-1, KDM4C inh)
CCCNC(=O)N[C@@H]1CC[C@@H](CC(=O)NC2CCCCC2)O[C@H]1CO	none (no result: T cruzi growth-1)
CN1C(=O)c2cc(NC(=O)c3ccc(F)cc3)ccc2OC[C@@H]2O[C@@H](CC(=O)NCC3CC3)CC[C@@H]21	none (no result: IDH1 R132H inh)
COc1ccccc1-c1cn(CC[C@@H]2CC[C@@H](NC(=O)CCN3CCCCC3)[C@@H](CO)O2)nn1	none
C[C@H](CO)N1C[C@H](C)[C@@H](CN(C)CC2CCCCC2)Oc2ccc(NC(=O)Cn3cnnn3)cc2C1=O	none
C[C@@H]1CN([C@@H](C)CO)S(=O)(=O)c2ccc(C#CCN(C)C)cc2O[C@H]1CN(C)Cc1ccccc1	T cruzi growth-1 108.9 | T cruzi growth-2 105.0 | T cruzi growth-3 97.8 | NIH3T3 tox inactive | 3T3 cytotox 2 104.3
O=S(=O)(Cc1ccccc1)N1CCCCN2[C@@H](CO)[C@H](c3ccc(-c4cncnc4)cc3)[C@@H]2C1	none (no result: IDH1 R132H inh)
C[C@@H]1CCCCO[C@@H](CN(C)Cc2ccc(C(=O)O)cc2)[C@@H](C)CN([C@@H](C)CO)C(=O)c2cc(NS(=O)(=O)c3cn(C)cn3)ccc2O1	none
C[C@@H]1CCCCO[C@H](CN(C)C(=O)NC2CCCCC2)[C@H](C)CN([C@H](C)CO)C(=O)c2cc(NC(=O)Nc3cccc4ccccc34)ccc2O1	none
Cc1cccc(NC(=O)C(Cc2ccc([N+](=O)[O-])cc2)N2C(=O)c3ccccc3C2=O)c1 (configuration not stated)	none (no result: T cruzi growth-1, KDM4C inh)
C[C@H]1CN([C@@H](C)CO)C(=O)c2cc(C#Cc3cccc(F)c3)cnc2O[C@H]1CN(C)C(=O)C1CCC1	none
